The target in data set [1] is Large neutral amino acids transporter small subunit 1 (Homo sapiens) (UniProt Q01650). The data set can be described thus: Inhibition of LAT1-mediated [3H]-leucine uptake in human L3.6PL cells at 30 uM and 37 degree C measured after 2 mins by scintillation counter method. The format is cell-based.
Data set [2] concerns CHO-K1. As to the kind of experiment: Cytotoxicity against CHOK1 cells assessed as effect on cell growth at 10 uM measured after 48 hrs by MTS assay. The data set is classed as cell-based, Cricetulus griseus. The following applies: chinese hamster, cho-k1, 48 h. For orientation: Tetrazolium assays rely on reduction of a dye to a coloured formazan, in cell work by metabolically active cells.

For data set [3], the system named is CHO-K1. The data set can be described thus: Inhibition of polyamine transporter in DFMO-treated CHOK1 cells assessed as prevention of spermidine entry into cells by measuring rescue of DFMO-induced reduction in cell growth at 1 to 10 uM measured after 48 hrs in presence of amine oxidase suppressor aminoguanidine by MTS assay. The format is cell-based. The following applies: Cricetulus griseus. In outline: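 CHO K1 cells (1000 cells/well) were pre-incubated 24 h with 1 mM aminoguanidine. They were then given fixed DFMO (4.2 mM) and spermidine (1 μM) plus increasing compound doses for 48 h at 37°C. EC50 is the concentration bringing MTS relative growth halfway between the DFMO+Spd and DFMO-only controls. Runs were done twice in triplicate, with SD.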

Data set [4] deals with CHO-K1. As to the kind of experiment: Inhibition of polyamine transporter in CHOK1 cells assessed as rescue of 2.4 uM N-(anthracenylmethyl) homospermidine-induced toxicity by measuring cell growth at 7 uM measured after 48 hrs in presence of amine oxidase suppressor aminoguanidine by MTS assay (reference value: 23%). The format is cell-based. The following applies: Cricetulus griseus. Set-up: scale not given: the % may be the effect or the level left. In outline: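 CHO K1 cells (1000 cells/well, aminoguanidine 1 mM preincubation) were given a toxic Ant-44 dose (2.4 μM) with candidate compound at 5 or 7 μM. Cells were incubated 48 h at 37°C, and relative growth versus untreated control was read by MTS.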

Data set [5] relates to CHO-K1. As to the kind of experiment: Cytotoxicity against CHOK1 cells assessed as effect on cell growth at < 7 uM measured after 48 hrs by MTS assay. The format is cell-based, Cricetulus griseus. The following applies: chinese hamster, cho-k1, 48 h.
The subject of data set [6] is CHO-K1. The data set can be described thus: Potentiation of 0.5 uM N-(anthracenylmethyl) homospermidine-induced toxicity in CHOK1 cells assessed as increase in Ant-44-induced reduction in cell growth measured after 48 hrs in presence of amine oxidase suppressor aminoguanidine by MTS assay. The data set is classed as functional, cell-based. The following applies: Cricetulus griseus. In a few lines: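 CHO K1 cells were pretreated 24 h with 1 mM aminoguanidine, then given fixed Ant-44 (0.5 μM) plus increasing compound (up to 5 μM) for 48 h at 37°C. MTS growth was read, with EC50 defined as the dose halving growth relative to Ant-44 alone. Runs were done twice in triplicate, with SD.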

Data set [7] concerns L3.6pl. As to the kind of experiment: Cytotoxicity against human L3.6PL cells assessed as reduction in cell viability measured after 72 hrs by MTS assay. The data set is classed as cell-based. In outline: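 L3.6pl cells, 500 cells/well in RPMI 1640 with 10% FBS and 250 μM aminoguanidine, plated overnight. Compound in PBS added, then 72 h at 37°C. MTS absorbance at 490 nm. IC50 is the dose giving 50% relative growth versus untreated control. Run twice in triplicate.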

Data set [8] has as its system L3.6pl. The data set can be described thus: Cytotoxicity against human L3.6PL cells assessed as reduction in cell viability at 5 uM measured after 72 hrs by MTS assay. The data set is classed as cell-based.
The subject of data set [9] is L3.6pl. The data set can be described thus: Potentiation of 2 uM N-(anthracenylmethyl) homospermidine-induced toxicity in human L3.6PL cells assessed as increase in Ant-44-induced reduction in cell growth measured after 72 hrs in presence of amine oxidase suppressor aminoguanidine by MTS assay. The format is functional, cell-based. In outline:
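L3.6pl cells (500 cells/well) were pretreated 24 h with 250 μM aminoguanidine in PBS, then given Ant-44 (2 μM) with increasing compound for 72 h at 37°C. MTS growth was read, with EC50 relative to the Ant-44-only control.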

pEC50, pIC50: −log10 of the molar value. The source made the active and inactive calls.

Chain of Large neutral amino acids transporter small subunit 1 (Homo sapiens) (Q01650 whole entry): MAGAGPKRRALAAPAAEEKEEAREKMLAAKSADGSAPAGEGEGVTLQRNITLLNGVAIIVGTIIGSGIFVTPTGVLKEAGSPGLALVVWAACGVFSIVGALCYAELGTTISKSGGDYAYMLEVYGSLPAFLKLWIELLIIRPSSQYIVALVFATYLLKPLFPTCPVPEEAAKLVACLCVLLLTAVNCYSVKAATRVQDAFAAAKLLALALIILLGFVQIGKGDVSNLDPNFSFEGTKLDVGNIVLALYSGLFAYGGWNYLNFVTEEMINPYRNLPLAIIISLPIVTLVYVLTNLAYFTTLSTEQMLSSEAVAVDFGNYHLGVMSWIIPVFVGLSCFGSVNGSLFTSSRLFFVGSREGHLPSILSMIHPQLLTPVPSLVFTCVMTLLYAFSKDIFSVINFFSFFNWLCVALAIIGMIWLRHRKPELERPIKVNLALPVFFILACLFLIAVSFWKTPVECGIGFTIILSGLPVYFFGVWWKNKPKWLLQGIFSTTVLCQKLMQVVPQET

Consider `Nc1cc(COc2c(Cl)cc(C[C@H](N)C(=O)O)cc2Cl)c2oc(-c3ccccc3)nc2c1`, for which the inhibition result in data set [1] was “Active”.

As a reminder, the pEC50 is the EC50 on a negative log10 scale, so that one unit is a factor of ten. A word on the pIC50: it is the negative decadic logarithm of the IC50, by convention in mol/L. For `CC(C)(C)CCN1CCN([C@H](CNCc2ccccc2)Cc2ccccc2)C[C@@H]1Cc1ccccc1`, the Activity result is “Non-Toxic” in [2]; 2.1% in [4]; “Non-Toxic” in [5]; “Dose-dependent effect” in data set [6]; “Non-Toxic” in data set [8]. In [3], the inhibition result is “inactive”. Further, the pEC50 in [6] (CHO-K1, 48 h) is 6.12; in [9], 5.49. For the same compound, the negative-log IC50 (pIC50) in [7] is 4.93.

These data come from ChEMBL document CHEMBL4613249, “Serendipitous Discovery of Leucine and Methionine Depletion Agents during the Search for Polyamine Transport Inhibitors” (J Med Chem, 2020).
